Measured values from ChEMBL document CHEMBL1121715, “New antiarrhythmic agents. 4. 1'-(Aminoalkyl)-1,2,3,4-tetrahydronaphthalene-1-spiro-3'-pyrrolidine-2',5'-dione derivatives” (J Med Chem, 1981).

Legend:
Mus musculus [1] = assay: Protection against chloroform induced arrhythmias was measured in mice after sc administration at given dose; format: functional
How it was run: (§1)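 Groups of 10 unanesthetized mice got sc injection of drug in 0.9% saline. After 20 min observation they were placed one by one in chloroform-vapor-saturated air. When breathing stopped, the thorax was opened and the heart inspected by eye; coordinated ventricular contractions counted as protected.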

Canis familiaris [2] = assay: MABP value was measured in anesthetized dog at 0.058 dose; format: functional, Canis lupus familiaris; conditions: in the assay text read “unanesthetized dog” for “anesthetized dog”
How it was run: (§2)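 Adult female dogs (6.7–14.5 kg) had two-stage ligation of the left anterior descending coronary artery the day before testing. After control ventricular rate, % ectopic beats and mean arterial pressure were recorded, the drug (HCl salt, isotonic solution) was infused iv without anesthesia at 0.1, 0.5 or 1.0 (mg/kg)/min, mostly 0.5. Infusion continued until the arrhythmia was abolished or cardiovascular/CNS toxicity appeared. Cumulative dose is given in mmol/kg; toxicity included convulsion and P-R prolongation ≥25%.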

Canis familiaris [3] = organism: Canis familiaris; assay: Nature of toxicity was expressed; A-V convulsion; format: organism-based, Canis lupus familiaris; conditions: dog, in vivo; how it was run: as §2
Mus musculus [4] = assay: Protection against chloroform induced arrhythmias in mice after subcutaneous administration at 100 mg/kg dose.; format: functional; how it was run: as §1
Canis familiaris [5] = assay: MABP value was measured in anesthetized dog at 0.015 dose; format: functional, Canis lupus familiaris; conditions: in the assay text read “unanesthetized dog” for “anesthetized dog”
How it was run: (§3)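 Adult female dogs (6.7–14.5 kg) had the left anterior descending coronary artery ligated in two stages the day before testing. Dogs were unanesthetized. Ectopic beats (% of ventricular rate) and mean arterial pressure were read at maximal antiarrhythmic effect against the cumulative dose.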

[6] = Volume of distribution was measured at given dose of 227 uM/kg; format: ADME, organism-based; conditions: in vivo
How it was run: (§4)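 In dogs given iv infusions, blood samples were alkaline-extracted (pH 10.3) into methylene chloride and derivatized with heptafluorobutyrylimidazole. Concentrations were measured by GC-FID against an internal standard using standard curves. Clearance was total dose ÷ blood-level AUC (zero to infinity), and volume of distribution was clearance ÷ elimination rate constant.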

Canis familiaris [7] = assay: % ectopic beats was measured in anesthetized dog at 0.053 dose; format: functional, Canis lupus familiaris, Heart; conditions: in the assay text read “unanesthetized” for “anesthetized”; how it was run: as §3
Canis familiaris [8] = assay: Blood level was measured in anesthetized dog at 0.038 dose; format: functional, Canis lupus familiaris
Canis familiaris [9] = assay: Ventricular rate was measured in anesthetized dog at 0.053 dose; format: functional, Canis lupus familiaris, Heart; conditions: in the assay text read “unanesthetized dog” for “anesthetized dog”; how it was run: as §2
Canis familiaris [10] = assay: Blood level was measured in anesthetized dog at 0.023 dose; format: functional, Canis lupus familiaris
Canis familiaris [11] = assay: Ventricular rate was measured in anesthetized dog at 0.023 dose; format: functional, Canis lupus familiaris, Heart; conditions: in the assay text read “unanesthetized” for “anesthetized”; how it was run: as §2
Canis familiaris [12] = assay: MABP value was measured in anesthetized dog at 0.018 dose; format: functional, Canis lupus familiaris; conditions: in the assay text read “unanesthetized dog” for “anesthetized dog”; how it was run: as §3
Canis familiaris [13] = assay: Blood level was measured in anesthetized dog at 0.015 dose; format: functional, Canis lupus familiaris
[14] = Maximal concentration in dogs after intravenous administration; conditions: dog, in vivo
Canis familiaris [15] = assay: as above; conditions: dog, in vivo
Canis familiaris [16] = assay: % ectopic beats was measured in anesthetized dog at 0.038 dose; format: functional, Canis lupus familiaris, Heart; conditions: in the assay text read “unanesthetized” for “anesthetized”; how it was run: as §3
Canis familiaris [17] = assay: Ventricular rate was measured in anesthetized dog at 0.015 dose; format: functional, Canis lupus familiaris, Heart; conditions: in the assay text read “unanesthetized dog” for “anesthetized dog”; how it was run: as §2
Canis familiaris [18] = assay: Blood level was measured in anesthetized dog at 0.018 dose; format: functional, Canis lupus familiaris
[19] = Total body clearance was measured at given dose; format: ADME
How it was run: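 Blood levels came from the iv-infused dogs, measured by GC-FID after methylene chloride extraction and heptafluorobutyryl derivatization with an internal standard. Total body clearance was total dose divided by the blood-level AUC (zero to infinity); volume of distribution was clearance divided by the elimination rate constant.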

Canis familiaris [20] = assay: % ectopic beats was measured in anesthetized dog at 0.018 dose; format: functional, Canis lupus familiaris, Heart; conditions: in the assay text read “unanesthetized” for “anesthetized”; how it was run: as §3
Canis familiaris [21] = assay: MABP value was measured in anesthetized dog at 0.023 dose; format: functional, Canis lupus familiaris; conditions: in the assay text read “unanesthetized dog” for “anesthetized dog”; how it was run: as §3
Canis familiaris [22] = assay: MABP value was measured in anesthetized dog at 0.053 dose; format: functional, Canis lupus familiaris; conditions: in the assay text read “unanesthetized dog” for “anesthetized dog”; how it was run: as §2
Canis familiaris [23] = organism: Canis familiaris; assay: The Maximum dose of the compound; format: functional, Canis lupus familiaris; how it was run: as §2
Canis familiaris [24] = assay: Blood level was measured in anesthetized dog at 0.058 dose; format: functional, Canis lupus familiaris
[25] = Percentage toxicity measured as death of mice.; format: organism-based; design: concentration or dose not given beside the values; conditions: mouse, in vivo; read-out: Death
Canis familiaris [26] = assay: Ventricular rate was measured in anesthetized dog at 0.058 dose; format: functional, Canis lupus familiaris, Heart; conditions: in the assay text read “unanesthetized” for “anesthetized”
How it was run: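 Adult female dogs (6.7–14.5 kg) had ventricular arrhythmias from two-stage ligation of the left anterior descending coronary artery the day before. Ventricular rate (bpm) was read at maximal antiarrhythmic effect against cumulative dose.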

Canis familiaris [27] = assay: % ectopic beats was measured in anesthetized dog at 0.015 dose; format: functional, Canis lupus familiaris, Heart; conditions: in the assay text read “unanesthetized” for “anesthetized”; how it was run: as §3
Canis familiaris [28] = assay: MABP value was measured in anesthetized dog at 0.038dose; format: functional, Canis lupus familiaris; conditions: in the assay text read “unanesthetized dog” for “anesthetized dog”; how it was run: as §2
Canis familiaris [29] = assay: % ectopic beats was measured in anesthetized dog at 0.023 dose; format: functional, Canis lupus familiaris, Heart; conditions: in the assay text read “unanesthetized” for “anesthetized”; how it was run: as §3
Mus musculus [30] = organism: Mus musculus; assay: Percentage toxicity measured as loss of righting reflex.; format: organism-based; conditions: in vivo
How it was run: (§5)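 Mice (groups of 10) were dosed sc with drug in 0.9% saline and watched for 20 min for overt toxicity (ataxia, convulsions, loss of righting reflex, death) before chloroform exposure.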

Mus musculus [31] = organism: Mus musculus; assay: Percentage toxicity measured as ataxia.; format: organism-based; conditions: in vivo; how it was run: as §5
Mus musculus [32] = organism: Mus musculus; assay: Percentage toxicity measured as convulsions.; format: organism-based; conditions: in vivo; how it was run: as §5
[33] = Volume of distribution was measured at given dose of 83 umol/kg; format: ADME, organism-based; conditions: in vivo; how it was run: as §4
Canis familiaris [34] = assay: Ventricular rate was measured in anesthetized dog at 0.018 dose; format: functional, Canis lupus familiaris, Heart; conditions: in the assay text read “unanesthetized dog” for “anesthetized dog”; how it was run: as §2
Canis familiaris [35] = organism: Canis familiaris; assay: The dose at which toxicity was measured; 0.065; 0.0182; format: organism-based, Canis lupus familiaris; conditions: dog, in vivo; how it was run: as §2
Canis familiaris [36] = assay: % ectopic beats was measured in unanesthetized dog at 0.058 dose
Canis familiaris [37] = assay: Blood level was measured in anesthetized dog at 0.053 dose; format: functional, Canis lupus familiaris
Canis familiaris [38] = organism: Canis familiaris; assay: Toxicity of blood level was measured; format: organism-based, Canis lupus familiaris; conditions: dog, in vivo
How it was run: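 In coronary-ligated conscious dogs under iv infusion, blood was sampled at toxicity. Drug was extracted with methylene chloride at pH 10.3 (ammonium citrate/ammonia) with another analogue as internal standard, then derivatized with heptafluorobutyrylimidazole. Assay was GC-FID on 3% JXR, quantified from drug/internal standard peak-height ratio against standard curves; results in μmol/mL.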

Canis familiaris [39] = assay: Ventricular rate was measured in anesthetized dog at 0.038 dose; format: functional, Canis lupus familiaris, Heart; conditions: in the assay text read “unanesthetized dog” for “anesthetized dog”; how it was run: as §2
Canis familiaris [40] = organism: Canis familiaris; assay: The Maximum dose of the Compound; format: functional, Canis lupus familiaris; how it was run: as §2

SMILES: CN(C)CCCCN1C(=O)CC2(CCCc3ccc(O)cc32)C1=O (stereo unspecified)
- ED50 (Mus musculus [1]): 160 µmol/kg
- MABP (Canis familiaris [2]): 95 mmHg
- Nature (Canis familiaris [3]): A-V convulsion
- Protection (Mus musculus [4]): 100%
- MABP (Canis familiaris [5]): 85 mmHg
- Vd [6]: 3.35 L/kg
- Etopic beats (Canis familiaris [7]): 3%
- Blood level (Canis familiaris [8]): 0.023 uM ml-1
- Ventricular rate (Canis familiaris [9]): 183 beats min-1
- Blood level (Canis familiaris [10]): 0.02 uM ml-1
- Ventricular rate (Canis familiaris [11]): 138 beats min-1
- MABP (Canis familiaris [12]): 120 mmHg
- Blood level (Canis familiaris [13]): 0.024 uM ml-1
- Cmax [14]: 37 µM
- Cmax (Canis familiaris [15]): 30 µM
- Etopic beats (Canis familiaris [16]): 0%
- Ventricular rate (Canis familiaris [17]): 165 beats min-1
- Blood level (Canis familiaris [18]): 0.022 uM ml-1
- ClB [19]: 17.5 mL/min/kg
- clearance ([19]; ClB): 31.6 mL/min/kg
- Etopic beats (Canis familiaris [20]): 1%
- MABP (Canis familiaris [21]): 110 mmHg
- MABP (Canis familiaris [22]): 135 mmHg
- Dose (Canis familiaris [23]): 227 µM/kg
- Blood level (Canis familiaris [24]): 0.017 uM ml-1
- mortality [25]: 0%
- Ventricular rate (Canis familiaris [26]): 171 beats min-1
- Etopic beats (Canis familiaris [27]): 0%
- MABP (Canis familiaris [28]): 105 mmHg
- Etopic beats (Canis familiaris [29]): 93%
- Loss of righting reflex (Mus musculus [30]): 0%
- Ataxia (Mus musculus [31]): 0%
- Convulsion (Mus musculus [32]): 0%
- Vd [33]: 3.02 L/kg
- Ventricular rate (Canis familiaris [34]): 150 beats min-1
- Dose (Canis familiaris [35]): A-V convulsion
- Ectopic beats (Canis familiaris [36]): 4%
- Blood level (Canis familiaris [37]): 0.028 uM ml-1
- Blood level (Canis familiaris [38]): 12 µM
- Ventricular rate (Canis familiaris [39]): 171 beats min-1
- Dose (Canis familiaris [40]): 83 µM/kg
